Experimental data from PubChem BioAssay AID449761 (Broad Institute, 2010).
Inconclusive results are not listed. The source made the active and inactive calls.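 How the source made its calls: active means compounds raising caspase signal with fitted AC50 no more than tenfold above the top tested dose; inconclusive means flat curve at 30 to 70% activity, or unusable fit; inactive means the rest.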

Test system: MEF WT non-primed, caspase-Glo luminescence, 3 h
Assay: caspase activity of non-primed cells – cell-based, caspase-Glo luminescence, 3 h, counter-screen for Bcl2-A1 inhibitor project, dose response (AID 449761)
How it was run: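 Test system – Non-primed wild-type MEF cells · Timing – 3 h compound at 37 °C, 1 h detection at room temperature · Technique – CaspaseGlo luminescence, reagent diluted 1:1 in 50 mM HEPES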

SMILES	AC50
O=C(NCc1ccccc1Cl)c1cccc2c1C(=O)c1ccc(-c3ccc(OC(F)(F)F)cc3)cc1S2(=O)=O	> 35 µM (inactive)
Cc1ccc(C(=O)/C=C/C(=O)c2ccc(C)cc2)cc1	5.73 µM
Cc1ccc(-c2nc(NC(=O)c3nn(C)cc3[N+](=O)[O-])sc2C)cc1	5.96 µM
CC1CCc2c(sc3nc(C(C)(C)C)nc(N4CCN(C(=O)CCl)CC4)c23)C1 (configuration not stated)	13 µM
Oc1[nH]c2ccc(Br)cc2c1N=NC(=S)Nc1ccc(F)cc1	> 35 µM (inactive)
O=C(NC[C@H]1CCCO1)c1cccc2c1C(=O)c1ccc(-c3ccc(F)cc3OCc3ccccc3)cc1S2(=O)=O	> 35 µM (inactive)
NC(=S)c1cn(C2OC(CO)C(O)C2O)c2ncnc(N)c12 (configuration not stated)	> 35 µM (inactive)
CCOC(=O)N1C(=O)[C@@](c2ccc(Cl)cc2)(C(C)C)N1C(=O)OCC	> 35 µM (inactive)
COc1ccc(C2CC(c3c(O)cc(C)oc3=O)=NCCS2)c(OC)c1 (configuration not stated)	> 35 µM (inactive)
O=C(NCCc1ccccc1)C(c1cccs1)N(C(=O)CCl)c1ccc(Cl)cc1 (configuration not stated)	16.4 µM
CCC(Sc1nc2cc3c(cc2c(=O)n1Cc1ccco1)OCO3)C(=O)Nc1cccc(OC)c1 (configuration not stated)	> 35 µM (inactive)
O=C(NCc1ccccc1Br)c1cccc2c1C(=O)c1ccc(-c3ccc(OC(F)(F)F)cc3)cc1S2(=O)=O	> 35 µM (inactive)
CC1=CC(=O)C(C(C)C)=C/C1=N/OS(=O)(=O)c1ccccc1	22 µM
O=[N+]([O-])/C=C/c1cn(Cc2ccc(Cl)cc2)c2ccccc12	18.4 µM
COc1cc(C(=O)Nc2cc3c(cc2N2CCCCC2)n(C)c(=O)n3C)cc(OC)c1OC	> 35 µM (inactive)
C=C1CCc2c([nH]c3ccc(OCC(C)C)cc23)C1=O	14.2 µM
O=C(Nc1ccc2oc(-c3cccc(F)c3)nc2c1)c1ccccc1F	> 35 µM (inactive)
CC1(C)C[C@H](O)[C@]2(CO)[C@H](O)C[C@]3(C)C(=CCC4[C@@]5(C)CC[C@H](O)C(C)(C)C5CC[C@]43C)[C@@H]2C1 (some centres not stated)	> 35 µM (inactive)
O=C(Nc1ccc([N+](=O)[O-])cc1)C(Cc1ccccc1)N1C(=O)c2cccc3cccc(c23)C1=O (configuration not stated)	> 35 µM (inactive)
Cc1ccc(S(=O)(=O)N(C)Cc2ccc(C(=O)N/N=C/c3ccc(OC(F)F)cc3)cc2)cc1	> 35 µM (inactive)
O=C1/C(=C\c2c(NCCOCCO)nc3ccccn3c2=O)SC(=S)N1Cc1ccco1	> 35 µM (inactive)
C#CC(=O)N(c1cc(OC)ccc1OC)C(C(=O)NC1CCCC1)c1cccs1 (configuration not stated)	> 35 µM (inactive)
COc1cc2cnc(-c3ccccc3)c(-c3cccc(C(F)(F)F)c3)c2cc1OC	> 35 µM (inactive)

SMILES	AC50
COc1cccc(C(=O)C(C#N)=C(SC)SC)c1	> 35 µM (inactive)
COCc1cc(C)nc(SCC(=O)Nc2nc(C)cs2)c1C#N	> 35 µM (inactive)
CCS(=O)(=O)c1ncc(Cl)c(C(=O)Nc2ccccc2OC)n1	> 35 µM (inactive)
COc1cc(C2CC(c3cccs3)=NN2C(=O)CCl)ccc1OC(F)F (configuration not stated)	32.9 µM
Cc1cccc(C)c1NC(=O)C(Cl)C(=O)c1ccccc1 (configuration not stated)	> 35 µM (inactive)
COc1ccc(C2Nc3ccc4ccccc4c3-c3c2c(=O)oc2ccccc32)cc1 (configuration not stated)	18 µM
COc1ccccc1C(=O)Nc1ccnn1C1CCN(Cc2cn(C)c3ccccc23)CC1	> 35 µM (inactive)
CCn1c(SCC(=O)c2ccccc2)nnc1-c1cc2cc(Br)ccc2o1	> 35 µM (inactive)
CC(C)(C)C1CCc2onc(C(=O)Nc3cccc(O)c3)c2C1 (configuration not stated)	> 35 µM (inactive)
Cc1nn(-c2ccccc2)c(Cl)c1CN(C(=O)CCl)c1ccc(Cl)cc1	24.6 µM
Cc1c(C=O)c(C=O)c(C)n1Cc1ccccc1	> 35 µM (inactive)
CCOC(=O)C1=C(c2ccccc2)O/C(=C(/C#N)C(F)(F)F)S1	> 35 µM (inactive)
COc1cc2ncnc(NCc3ccc(F)cc3)c2cc1OC	> 35 µM (inactive)
COc1cc(NC(=O)c2ccccc2F)ccc1NC(=O)c1cc2ccccc2o1	36.6 µM
COc1ccc2c(-c3cc4ccc(OCc5ccc(F)cc5)cc4oc3=O)cc(=O)oc2c1	23.9 µM
COc1ccc(C2C(O)C(c3c[nH]c4ccccc34)=NN2C(=O)CCl)cc1 (configuration not stated)	36.1 µM
Cc1ccc(C2(c3ccc(C)cc3)CC2C(=O)Nc2ccc([N+](=O)[O-])cc2O)cc1 (configuration not stated)	> 35 µM (inactive)
O=C(CCl)N=c1sccn1Cc1ccccc1Cl	> 35 µM (inactive)
CC[C@H]1CN2CCc3cc(OC)c(OC)cc3[C@@H]2C[C@@H]1C[C@H]1NCCc2cc(OC)c(OC)cc21	> 35 µM (inactive)
COc1ccc(-c2ccc3c(c2)S(=O)(=O)c2cccc(C(=O)NCc4cccc(OC(F)(F)F)c4)c2C3=O)cc1OC	8.54 µM
CCOC(=O)/C=c1\s/c(=C\c2ccc(C(=O)OC)cc2)c(=O)n1CC(=O)Nc1ccccc1	> 35 µM (inactive)
COc1ccc(-c2c(C#N)c(N)nc(Sc3ccc(Cl)cc3)c2C#N)cc1	> 35 µM (inactive)
Cc1ccc(C)c(S(=O)(=O)NCC(=O)Nc2sc3c(c2C(N)=O)CCC(C)C3)c1 (configuration not stated)	> 35 µM (inactive)

SMILES	AC50
CCCCCCCC/C=C\CCCCCCCC(=O)NCCc1ccc(O)c(O)c1	14 µM
COc1ccc2cc(C)c3nnc(SCC(=O)Nc4nc(-c5ccc(F)cc5)cs4)n3c2c1	26.2 µM
COC(=O)c1ccc2c(c1)C(C)(C)C(/C=C/c1ccc(O)cc1)=[N+]2C	14.2 µM
COc1ccccc1-c1cn[nH]c1-c1ccc(OCc2ccccc2)cc1O	> 35 µM (inactive)
CC(=O)Nc1ncnc2c1c(-c1ccc(Cl)cc1)nn2C(C)(C)C	> 35 µM (inactive)
Cc1cccc(Nc2nc(N)c([N+](=O)[O-])c(N3CCCC(C)C3)n2)c1 (configuration not stated)	> 35 µM (inactive)
O=C(Nc1ccc2oc(-c3ccccc3)nc2c1)c1ccccc1F	> 35 µM (inactive)
Nc1nc(F)nc2c1ncn2[C@@H]1O[C@H](CO)[C@@H](O)[C@H]1O	> 35 µM (inactive)
CC(=O)OC(C)(C)/C=C/C(=O)C(C)(O)C1[C@H](O)C[C@@]2(C)C3CC=C4C(CC[C@@H](O)C4(C)C)[C@]3(CO)C(=O)C[C@]12C (some centres not stated)	> 35 µM (inactive)
COC(=O)Cc1csc(/N=C/c2c(O)n(-c3cccc(C(F)(F)F)c3)c(=O)c3ccccc23)n1	9.26 µM
COc1ccc(NC(=O)CSc2nc3ccc(Nc4nc(N5CCOCC5)nc(N5CCOCC5)n4)cc3s2)cc1	> 35 µM (inactive)
N#C/C(=C\c1ccc(OCc2ccccc2)cc1)C(=O)Nc1nc2c(s1)CCN(Cc1ccccc1)C2	> 35 µM (inactive)
O=c1c(Cl)c(Cl)cnn1Cc1ccccc1Cl	> 35 µM (inactive)
CCOc1ccc(NC(=S)NC(=O)/C=C/c2ccc(C)cc2)c([N+](=O)[O-])c1	21.7 µM
O=C(/C=C/c1ccc(F)cc1)NC(=S)Nc1ccccc1C(=O)NC1CCCCC1	> 35 µM (inactive)
CCOC(=O)c1sc(NC(=O)CSc2nc(C)cc(C)c2C#N)c(C#N)c1C	> 35 µM (inactive)
CCOc1cc(/C=C\[N+](=O)[O-])ccc1OCC(=O)Nc1ccccc1C	5.27 µM
Cc1ccc(N(Cc2cc(=O)[nH]c3ccccc23)C(=O)CCl)cc1	> 35 µM (inactive)
O=C(Oc1cccc(/C=N/Nc2nc(Nc3ccccc3)nc(N3CCOCC3)n2)c1)c1ccco1	> 35 µM (inactive)
O=C(Nc1ccc(Cl)cc1Cl)c1cccc(N2C(=O)C=CC2=O)c1	35.8 µM
Cc1ccc(C=C2C(Cl)=C(Cl)C(Cl)=C2Cl)cc1	5.72 µM
